Values after ≈ are worked out from the molar mass of the structure shown.
Legend:
Assay type in all cases: functional
Staphylococcus aureus [1] = assay: Antibacterial activity against multidrug-resistant Staphylococcus aureus isolate 774 by broth microdilution assay
Procedure, shortened: (§1)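 Broth microdilution MIC per CLSI guidelines against clinical MRSA isolates, for β-lactams and test compound alone and in combination. Compounds were dissolved in DMSO. Growth was read by eye, in duplicate. FIC index = FIC(compound) + FIC(drug); synergy defined as FIC index ≤0.5.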

Staphylococcus aureus [2] = assay: Synergistic antibacterial activity against multidrug-resistant Staphylococcus aureus isolate 417 assessed as fractional Inhibitory concentration index in presence of amoxicillin by broth microdilution assay
Staphylococcus aureus [3] = assay: Synergistic antibacterial activity against multidrug-resistant Staphylococcus aureus isolate 2490 assessed as fractional Inhibitory concentration index in presence of cloxacillin by broth microdilution assay
Procedure, shortened: (§2)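 CLSI broth microdilution run on clinical MRSA isolates with each β-lactam alone, the test agent alone, and the two combined; agents dissolved in DMSO. Growth inhibition was read by eye. FIC index = FIC(compound) + FIC(β-lactam), where each FIC is the MIC in combination divided by the MIC alone. An index ≤0.5 was taken as synergy.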

Staphylococcus aureus [4] = assay: Synergistic antibacterial activity against multidrug-resistant Staphylococcus aureus isolate 417 in presence of cefuroxime by broth microdilution assay
Staphylococcus aureus [5] = assay: Synergistic antibacterial activity against multidrug-resistant Staphylococcus aureus isolate 1749 in presence of methicillin by broth microdilution assay
Procedure, shortened: (§3)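 Clinical MRSA isolate panel; compound and β-lactam tested alone and in combination by CLSI broth microdilution, compounds dissolved in DMSO, growth inhibition scored by eye, run in duplicate. FIC index = FIC(compound) + FIC(drug), each the MIC in combination divided by the MIC alone; an index ≤ 0.5 was called synergy.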

Staphylococcus aureus [6] = assay: Synergistic antibacterial activity against multidrug-resistant Staphylococcus aureus isolate 3411 in presence of meropenem by broth microdilution assay
Staphylococcus aureus [7] = assay: Synergistic antibacterial activity against multidrug-resistant Staphylococcus aureus isolate 1344 in presence of methicillin by broth microdilution assay; procedure, shortened: as §3
Staphylococcus aureus [8] = assay: Synergistic antibacterial activity against multidrug-resistant Staphylococcus aureus isolate 2895 assessed as fractional Inhibitory concentration index in presence of cefuroxime by broth microdilution assay
Staphylococcus aureus [9] = assay: Synergistic antibacterial activity against multidrug-resistant Staphylococcus aureus isolate 3580 in presence of cefuroxime by broth microdilution assay
Staphylococcus aureus [10] = assay: Synergistic antibacterial activity against multidrug-resistant Staphylococcus aureus isolate 2973 in presence of amoxicillin by broth microdilution assay
Procedure, shortened: (§4)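 CLSI broth microdilution on clinical MRSA isolates. MICs were measured for the β-lactam alone, the test agent alone and the two combined. Compounds were dissolved in DMSO, and growth inhibition was scored by eye. FIC index is the sum, over both agents, of MIC in combination divided by MIC alone. An FIC index ≤0.5 was taken as synergy.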

Staphylococcus aureus [11] = assay: Synergistic antibacterial activity against multidrug-resistant Staphylococcus aureus isolate 2490 in presence of meropenem by broth microdilution assay; procedure, shortened: as §3
Staphylococcus aureus [12] = assay: Synergistic antibacterial activity against multidrug-resistant Staphylococcus aureus isolate 757 assessed as fractional Inhibitory concentration index in presence of meropenem by broth microdilution assay
Staphylococcus aureus [13] = assay: Antibacterial activity against multidrug-resistant Staphylococcus aureus isolate 417 by broth microdilution assay; procedure, shortened: as §1
Staphylococcus aureus [14] = assay: Antibacterial activity against multidrug-resistant Staphylococcus aureus isolate 2728 by broth microdilution assay; procedure, shortened: as §1
Staphylococcus aureus [15] = assay: Synergistic antibacterial activity against multidrug-resistant Staphylococcus aureus isolate 2973 assessed as fractional Inhibitory concentration index in presence of cefuroxime by broth microdilution assay
Staphylococcus aureus [16] = assay: Antibacterial activity against multidrug-resistant Staphylococcus aureus isolate 3589 by broth microdilution assay; procedure, shortened: as §1
Staphylococcus aureus [17] = assay: Synergistic antibacterial activity against multidrug-resistant Staphylococcus aureus isolate 3267 in presence of amoxicillin by broth microdilution assay; procedure, shortened: as §4
Staphylococcus aureus [18] = assay: Synergistic antibacterial activity against multidrug-resistant Staphylococcus aureus isolate 200 assessed as fractional Inhibitory concentration index in presence of amoxicillin by broth microdilution assay; procedure, shortened: as §2
Staphylococcus aureus [19] = assay: Synergistic antibacterial activity against multidrug-resistant Staphylococcus aureus isolate 2728 in presence of cloxacillin by broth microdilution assay; procedure, shortened: as §4
Staphylococcus aureus [20] = assay: Synergistic antibacterial activity against multidrug-resistant Staphylococcus aureus isolate 2901 in presence of methicillin by broth microdilution assay; procedure, shortened: as §4
Staphylococcus aureus [21] = assay: Synergistic antibacterial activity against multidrug-resistant Staphylococcus aureus isolate 3589 assessed as fractional Inhibitory concentration index in presence of methicillin by broth microdilution assay
Staphylococcus aureus [22] = assay: Antibacterial activity against multidrug-resistant Staphylococcus aureus isolate 2901 by broth microdilution assay; procedure, shortened: as §1
Staphylococcus aureus [23] = assay: Synergistic antibacterial activity against multidrug-resistant Staphylococcus aureus isolate 774 in presence of meropenem by broth microdilution assay
Staphylococcus aureus [24] = assay: Synergistic antibacterial activity against multidrug-resistant Staphylococcus aureus isolate 2901 assessed as fractional Inhibitory concentration index in presence of meropenem by broth microdilution assay
Staphylococcus aureus [25] = assay: Synergistic antibacterial activity against multidrug-resistant Staphylococcus aureus isolate 757 in presence of amoxicillin by broth microdilution assay
Staphylococcus aureus [26] = assay: Synergistic antibacterial activity against multidrug-resistant Staphylococcus aureus isolate 358 assessed as fractional Inhibitory concentration index in presence of methicillin by broth microdilution assay
Staphylococcus aureus [27] = assay: Antibacterial activity against multidrug-resistant Staphylococcus aureus isolate 200 by broth microdilution assay; procedure, shortened: as §1
Staphylococcus aureus [28] = assay: Synergistic antibacterial activity against multidrug-resistant Staphylococcus aureus isolate 757 assessed as fractional Inhibitory concentration index in presence of methicillin by broth microdilution assay
Staphylococcus aureus [29] = assay: Synergistic antibacterial activity against multidrug-resistant Staphylococcus aureus isolate 757 assessed as fractional Inhibitory concentration index in presence of amoxicillin by broth microdilution assay
Staphylococcus aureus [30] = assay: Synergistic antibacterial activity against multidrug-resistant Staphylococcus aureus isolate 200 assessed as fractional Inhibitory concentration index in presence of meropenem by broth microdilution assay; procedure, shortened: as §2
Staphylococcus aureus [31] = assay: Synergistic antibacterial activity against multidrug-resistant Staphylococcus aureus isolate 256 in presence of cloxacillin by broth microdilution assay; procedure, shortened: as §4
Staphylococcus aureus [32] = assay: Synergistic antibacterial activity against multidrug-resistant Staphylococcus aureus isolate 1344 in presence of amoxicillin by broth microdilution assay; procedure, shortened: as §3
Staphylococcus aureus [33] = assay: Synergistic antibacterial activity against multidrug-resistant Staphylococcus aureus isolate 3332 assessed as fractional Inhibitory concentration index in presence of amoxicillin by broth microdilution assay
Staphylococcus aureus [34] = assay: Synergistic antibacterial activity against multidrug-resistant Staphylococcus aureus isolate 3332 assessed as fractional Inhibitory concentration index in presence of methicillin by broth microdilution assay
Staphylococcus aureus [35] = assay: Synergistic antibacterial activity against multidrug-resistant Staphylococcus aureus isolate 1344 in presence of meropenem by broth microdilution assay; procedure, shortened: as §3
Staphylococcus aureus [36] = assay: Synergistic antibacterial activity against multidrug-resistant Staphylococcus aureus isolate 2919 assessed as fractional Inhibitory concentration index in presence of amoxicillin by broth microdilution assay
Staphylococcus aureus [37] = assay: Antibacterial activity against multidrug-resistant Staphylococcus aureus isolate 1449 by broth microdilution assay; procedure, shortened: as §1
Staphylococcus aureus [38] = assay: Synergistic antibacterial activity against multidrug-resistant Staphylococcus aureus isolate 1749 assessed as fractional Inhibitory concentration index in presence of amoxicillin by broth microdilution assay; procedure, shortened: as §2
Staphylococcus aureus [39] = assay: Synergistic antibacterial activity against multidrug-resistant Staphylococcus aureus isolate 2901 assessed as fractional Inhibitory concentration index in presence of methicillin by broth microdilution assay

CCCCCCCCCNc1ccc(F)c(C(N)=O)c1F
MIC (Staphylococcus aureus [1]): 512 µg/mL (≈ 1720 µM) | fractional inhibitory concentration index (FICI) (Staphylococcus aureus [2]): 0.3 | fractional inhibitory concentration index (FICI) (Staphylococcus aureus [3]): 0.6 | MIC (Staphylococcus aureus [4]): 2 µg/mL | MIC (Staphylococcus aureus [5]): 2 µg/mL | MIC (Staphylococcus aureus [6]): 4 µg/mL | MIC (Staphylococcus aureus [7]): 4 µg/mL | fractional inhibitory concentration index (FICI) (Staphylococcus aureus [8]): 0.3 | MIC (Staphylococcus aureus [9]): 2 µg/mL | MIC (Staphylococcus aureus [10]): 8 µg/mL | MIC (Staphylococcus aureus [11]): 4 µg/mL | fractional inhibitory concentration index (FICI) (Staphylococcus aureus [12]): 4.1 | MIC (Staphylococcus aureus [13]): 32 µg/mL (≈ 107 µM) | MIC (Staphylococcus aureus [14]): 128 µg/mL (≈ 429 µM) | fractional inhibitory concentration index (FICI) (Staphylococcus aureus [15]): 0.5 | MIC (Staphylococcus aureus [16]): 8 µg/mL (≈ 26.8 µM) | MIC (Staphylococcus aureus [17]): 2 µg/mL | fractional inhibitory concentration index (FICI) (Staphylococcus aureus [18]): 0 | MIC (Staphylococcus aureus [19]): 1 µg/mL | MIC (Staphylococcus aureus [20]): 2 µg/mL | fractional inhibitory concentration index (FICI) (Staphylococcus aureus [21]): 0.5 | MIC (Staphylococcus aureus [22]): 512 µg/mL (≈ 1720 µM) | MIC (Staphylococcus aureus [23]): 4 µg/mL | fractional inhibitory concentration index (FICI) (Staphylococcus aureus [24]): 4 | MIC (Staphylococcus aureus [25]): 2 µg/mL | fractional inhibitory concentration index (FICI) (Staphylococcus aureus [26]): 0.3 | MIC (Staphylococcus aureus [27]): 1020 µg/mL (≈ 3430 µM) | fractional inhibitory concentration index (FICI) (Staphylococcus aureus [28]): 0.1 | fractional inhibitory concentration index (FICI) (Staphylococcus aureus [29]): 0.3 | fractional inhibitory concentration index (FICI) (Staphylococcus aureus [30]): 8 | MIC (Staphylococcus aureus [31]): 1 µg/mL | MIC (Staphylococcus aureus [32]): 16 µg/mL | fractional inhibitory concentration index (FICI) (Staphylococcus aureus [33]): 0.6 | fractional inhibitory concentration index (FICI) (Staphylococcus aureus [34]): 0.3 | MIC (Staphylococcus aureus [35]): 16 µg/mL | fractional inhibitory concentration index (FICI) (Staphylococcus aureus [36]): 0.5 | MIC (Staphylococcus aureus [37]): 4 µg/mL (≈ 13.4 µM) | fractional inhibitory concentration index (FICI) (Staphylococcus aureus [38]): 1 | fractional inhibitory concentration index (FICI) (Staphylococcus aureus [39]): 0

Source: ChEMBL document CHEMBL4330069, “Boosting the efficacy of anti-MRSA β-lactam antibiotics via an easily accessible, non-cytotoxic and orally bioavailable FtsZ inhibitor” (Eur J Med Chem, 2019)
